Results reported in ChEMBL document CHEMBL1121938, “Hypocholesterolemic and antiaggregatory properties of 2-hydroxytetronic acid redox analogues an their relationship to clofibric acid” (1982).

How the values were obtained:
Rattus norvegicus [1] = assay: Effect of compound was measured on serum total cholesterol in male Dawley rats at the dose of 0.2 mmol/kg (day-1).; type: functional, organism-based
In short: (§1)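 Serum total cholesterol was measured enzymatically on a bichromatic analyzer. Serum was separated after clotting on ice (2000g, 10 min), held at 4 °C and assayed within 48 h. Rats were male Sprague-Dawley on a high-cholesterol diet, n = 6, dosed orally twice daily for 14 days in 0.25% methylcellulose (1.0 mL/100 g). They were fasted 16-18 h before each bleed. Results are in mg/dL ± SD.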

Rattus norvegicus [2] = assay: Effect of compound was measured on serum total triglycerides in male Dawley rats at the dose of 0.4 mmol/kg (day+10).; type: functional, organism-based
In short: (§2)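 Serum triglycerides were measured with an enzymatic triglyceride reagent on a bichromatic analyzer. Rats were male Sprague-Dawley (180-210 g) fed a high-cholesterol diet, n = 6 per group, dosed orally twice daily for 14 days in 0.25% methylcellulose or vehicle. They were fasted 16-18 h before blood collection on days -1, +4, +7, +10 (orbital plexus, light ether) and +14 (aorta). Analysis was repeated-measures ANOVA with Duncan's test.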

Rattus norvegicus [3] = assay: Effect of compound was measured on serum total triglycerides in male Dawley rats at the dose of 0.2 mmol/kg (day-1).; type: functional, organism-based; in short: as §2
[4] = Effect of compound on liver to body weight ratio in male Dawley rats at the dose of 0.2 mmol/kg; type: functional
In short: (§3)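 Male Sprague-Dawley rats (180-210 g) were kept on a cholesterol-rich diet and dosed orally twice daily for 14 days in 0.25% methylcellulose; vehicle controls received the same; n = 6 per group. After a 16-18 h fast, rats were exsanguinated at day +14. Livers were removed, rinsed in ice-cold buffer, blotted and weighed, and related to body weight. Data were analysed by repeated-measures ANOVA with Duncan's multiple range test.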

Rattus norvegicus [5] = assay: Effect of compound was measured on serum total triglycerides in male Dawley rats at the dose of 0.2 mmol/kg (day+14).; type: functional, organism-based; in short: as §2
Rattus norvegicus [6] = assay: Effect of compound on liver CH levels in male Dawley rats at the dose of 0.2 mmol/kg; type: functional
In short: (§4)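 Male Sprague-Dawley rats (180-210 g) were kept on a high-cholesterol diet for 1 week before and throughout treatment. Groups of n = 6 received drug in 0.25% methylcellulose orally twice daily for 14 days, or vehicle. After a 16-18 h fast, livers were excised at day +14 and homogenized in 0.1 M Tris-HCl pH 7.2 with 1.15% KCl. Lipids were extracted from 25% w/v homogenate and reported as g/100 g wet liver ± SD; groups compared by ANOVA and Duncan's test.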

Rattus norvegicus [7] = assay: Effect of compound was measured on serum alpha-lipoprotein in male Dawley rats at the dose of 0.4 mmol/kg (day14).; type: functional
In short: (§5)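 Male Sprague-Dawley rats (180-210 g) fed a high-cholesterol diet for 1 week before and throughout dosing. Groups of n = 6 were dosed orally twice daily for 14 days in 0.25% methylcellulose, with vehicle controls. Rats were fasted 16-18 h before orbital bleeds on days -1, +4, +7 and +10, and by aortic exsanguination on day +14. Serum α-lipoprotein cholesterol was measured by polyanionic precipitation, in mg/dL ± SD.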

Rattus norvegicus [8] = assay: Effect of compound was measured on serum total cholesterol in male Dawley rats at the dose of 0.4 mmol/kg (day+4).; type: functional, organism-based; in short: as §1
Rattus norvegicus [9] = assay: Effect of compound was measured on serum total cholesterol in male Dawley rats at the dose of 0.2 mmol/kg (day+10).; type: functional, organism-based; in short: as §1
Rattus norvegicus [10] = assay: Effect of compound was measured on serum total cholesterol in male Dawley rats at the dose of 0.2 mmol/kg (day+4).; type: functional, organism-based; in short: as §1
Rattus norvegicus [11] = assay: Effect of compound on liver TG levels in male Dawley rats at the dose of 0.2 mmol/kg; type: functional; in short: as §4
Rattus norvegicus [12] = assay: Effect of compound was measured on serum alpha-lipoprotein in male Dawley rats at the dose of 0.4 mmol/kg (day+10).; type: functional; in short: as §5
Rattus norvegicus [13] = assay: Effect of compound was measured on serum total cholesterol in male Dawley rats at the dose of 0.4 mmol/kg (day-1).; type: functional, organism-based; in short: as §1
Rattus norvegicus [14] = assay: Effect of compound was measured on serum total cholesterol in male Dawley rats at the dose of 0.4 mmol/kg (day+10).; type: functional, organism-based; in short: as §1
[15] = Effect of compound was measured on serum heparin-MnCl2 precipated ipoprotein Dawley rats at 0.4 mmol/kg dose(day+10).; type: functional
In short: (§6)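 Cholesterol-fed male Sprague-Dawley rats, n = 6 per group, given compound or 0.25% methylcellulose orally twice daily for 14 days, and fasted 16-18 h before each bleed (days -1, +4, +7, +10, +14). Heparin-MnCl2 precipitable lipoprotein cholesterol was taken as serum total cholesterol minus α-lipoprotein cholesterol. It is reported as a ratio to α-LP cholesterol ± SD. Analysis was ANOVA with repeated measures and Duncan's test.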

[16] = Effect of compound was measured on serum heparin-MnCl2 precipated ipoprotein Dawley rats at 0.2 mmol/kg dose(day-1).; type: functional; in short: as §6
Rattus norvegicus [17] = assay: Effect of compound was measured on serum alpha-lipoprotein in male Dawley rats at the dose of 0.4 mmol/kg (day-1).; type: functional; in short: as §5
[18] = Effect of compound was measured on serum heparin-MnCl2 precipated ipoprotein Dawley rats at 0.4 mmol/kg dose(day+14).; type: functional; in short: as §6
Rattus norvegicus [19] = assay: Effect of compound on liver CH levels in male Dawley rats at the dose of 0.4 mmol/kg; type: functional; parameters: unit: g/100 g wet liver; in short: as §4
Rattus norvegicus [20] = assay: Effect of compound was measured on serum alpha-lipoprotein in male Dawley rats at the dose of 0.2 mmol/kg (day+4).; type: functional; in short: as §5
Rattus norvegicus [21] = assay: Effect of compound was measured on serum alpha-lipoprotein in male Dawley rats at the dose of 0.4 mmol/kg (day+4).; type: functional; in short: as §5
[22] = Effect of compound was measured on serum heparin-MnCl2 precipated ipoprotein Dawley rats at 0.2 mmol/kg dose(day+10).; type: functional; in short: as §6
Rattus norvegicus [23] = assay: Effect of compound was measured on serum total triglycerides in male Dawley rats at the dose of 0.2 mmol/kg (day+7).; type: functional, organism-based; in short: as §2
[24] = Effect of compound was measured on serum heparin-MnCl2 precipated ipoprotein Dawley rats at 0.4 mmol/kg dose(day+4).; type: functional; in short: as §6
Rattus norvegicus [25] = assay: Effect of compound was measured on serum total triglycerides in male Dawley rats at the dose of 0.4 mmol/kg (day+4); type: functional, organism-based; in short: as §2
Rattus norvegicus [26] = assay: Effect of compound was measured on serum alpha-lipoprotein in male Dawley rats at the dose of 0.2 mmol/kg (day+7).; type: functional; in short: as §5
[27] = Effect of compound was measured on serum heparin-MnCl2 precipated ipoprotein Dawley rats at 0.2 mmol/kg dose(day+4).; type: functional; in short: as §6
Rattus norvegicus [28] = assay: Effect of compound was measured on serum total triglycerides in male Dawley rats at the dose of 0.4 mmol/kg (day+7).; type: functional, organism-based; in short: as §2
Rattus norvegicus [29] = assay: Effect of compound was measured on serum alpha-lipoprotein in male Dawley rats at the dose of 0.2 mmol/kg (day-1).; type: functional; in short: as §5
Rattus norvegicus [30] = assay: Effect of compound was measured on serum alpha-lipoprotein in male Dawley rats at the dose of 0.2 mmol/kg (day+10).; type: functional; in short: as §5
[31] = Effect of compound was measured on serum heparin-MnCl2 precipated ipoprotein Dawley rats at 0.4 mmol/kg dose(day+7).; type: functional; in short: as §6
[32] = Effect of compound was measured on serum heparin-MnCl2 precipated ipoprotein Dawley rats at 0.2 mmol/kg dose(day+7).; type: functional; in short: as §6
[33] = Effect of compound was measured on serum heparin-MnCl2 precipated ipoprotein Dawley rats at 0.4 mmol/kg dose(day-1).; type: functional; in short: as §6
Rattus norvegicus [34] = assay: Effect of compound was measured on serum alpha-lipoprotein in male Dawley rats at the dose of 0.2 mmol/kg (day+14).; type: functional; in short: as §5
Rattus norvegicus [35] = assay: Effect of compound was measured on serum total cholesterol in male Dawley rats at the dose of 0.2 mmol/kg (day+7).; type: functional, organism-based; in short: as §1
Rattus norvegicus [36] = assay: Effect of compound was measured on serum total triglycerides in male Dawley rats at the dose of 0.2 mmol/kg (day+10).; type: functional, organism-based; in short: as §2
[37] = Effect of compound on liver to body weight ratio in male Dawley rats at the dose of 0.4 mmol/kg; type: functional; in short: as §3
Rattus norvegicus [38] = assay: Effect of compound was measured on serum alpha-lipoprotein in male Dawley rats at the dose of 0.4 mmol/kg (day+7).; type: functional; in short: as §5
[39] = Effect of compound was measured on serum heparin-MnCl2 precipated ipoprotein Dawley rats at 0.2 mmol/kg dose(day+14).; type: functional; in short: as §6
Rattus norvegicus [40] = assay: Effect of compound was measured on serum total cholesterol in male Dawley rats at the dose of 0.4 mmol/kg (day+14).; type: functional, organism-based; in short: as §1
Rattus norvegicus [41] = assay: Effect of compound was measured on serum total cholesterol in male Dawley rats at the dose of 0.4 mmol/kg (day+7).; type: functional, organism-based; in short: as §1
Rattus norvegicus [42] = assay: Effect of compound was measured on serum total triglycerides in male Dawley rats at the dose of 0.2 mmol/kg (day+4).; type: functional, organism-based; in short: as §2
Rattus norvegicus [43] = assay: Effect of compound on liver TG levels in male Dawley rats at the dose of 0.4 mmol/kg; type: functional; parameters: unit: g/100 g wet liver; in short: as §4
Rattus norvegicus [44] = assay: Effect of compound was measured on serum total triglycerides in male Dawley rats at the dose of 0.4 mmol/kg (day-1); type: functional, organism-based; in short: as §2
Rattus norvegicus [45] = assay: Effect of compound was measured on serum total cholesterol in male Dawley rats at the dose of 0.2 mmol/kg (day+14).; type: functional, organism-based; in short: as §1
Rattus norvegicus [46] = assay: Effect of compound was measured on serum total triglycerides in male Dawley rats at the dose of 0.4 mmol/kg (day+14).; type: functional, organism-based; in short: as §2

O=C1C(O)=C(O)OC1c1ccc(Cl)cc1 (stereo unspecified)
serum total cholesterol (Rattus norvegicus [1]): 276 mg/dL | Serum total triglycerides (Rattus norvegicus [2]): 139 mg/dL | Serum total triglycerides (Rattus norvegicus [3]): 313 mg/dL | Ratio [4]: 3.8 | Serum total triglycerides (Rattus norvegicus [5]): 148 mg/dL | Liver CH levels (Rattus norvegicus [6]): 3.28 | Alpha-lipoprotein cholesterol (Rattus norvegicus [7]): 61 mg/dL | serum total cholesterol (Rattus norvegicus [8]): 154 mg/dL | serum total cholesterol (Rattus norvegicus [9]): 161 mg/dL | serum total cholesterol (Rattus norvegicus [10]): 195 mg/dL | Liver TG (Rattus norvegicus [11]): 4.82 | Alpha-lipoprotein cholesterol (Rattus norvegicus [12]): 52.2 mg/dL | serum total cholesterol (Rattus norvegicus [13]): 196 mg/dL | serum total cholesterol (Rattus norvegicus [14]): 135 mg/dL | Ratio [15]: 1.75 | Ratio [16]: 6.03 | Alpha-lipoprotein cholesterol (Rattus norvegicus [17]): 39.7 mg/dL | Ratio [18]: 1.39 | Liver CH levels (Rattus norvegicus [19]): 2.93 | Alpha-lipoprotein cholesterol (Rattus norvegicus [20]): 43.8 mg/dL | Alpha-lipoprotein cholesterol (Rattus norvegicus [21]): 41.8 mg/dL | Ratio [22]: 3.33 | Serum total triglycerides (Rattus norvegicus [23]): 204 mg/dL | Ratio [24]: 2.79 | Serum total triglycerides (Rattus norvegicus [25]): 167 mg/dL | Alpha-lipoprotein cholesterol (Rattus norvegicus [26]): 42.5 mg/dL | Ratio [27]: 3.72 | Serum total triglycerides (Rattus norvegicus [28]): 147 mg/dL | Alpha-lipoprotein cholesterol (Rattus norvegicus [29]): 40.8 mg/dL | Alpha-lipoprotein cholesterol (Rattus norvegicus [30]): 38.8 mg/dL | Ratio [31]: 1.74 | Ratio [32]: 4.03 | Ratio [33]: 3.96 | Alpha-lipoprotein cholesterol (Rattus norvegicus [34]): 48.5 mg/dL | serum total cholesterol (Rattus norvegicus [35]): 204 mg/dL | Serum total triglycerides (Rattus norvegicus [36]): 193 mg/dL | Ratio [37]: 3.6 | Alpha-lipoprotein cholesterol (Rattus norvegicus [38]): 46 mg/dL | Ratio [39]: 2.2 | serum total cholesterol (Rattus norvegicus [40]): 138 mg/dL | serum total cholesterol (Rattus norvegicus [41]): 125 mg/dL | Serum total triglycerides (Rattus norvegicus [42]): 251 mg/dL | Liver TG (Rattus norvegicus [43]): 5.08 | Serum total triglycerides (Rattus norvegicus [44]): 193 mg/dL | serum total cholesterol (Rattus norvegicus [45]): 145 mg/dL | Serum total triglycerides (Rattus norvegicus [46]): 87.8 mg/dL
